From ChEMBL document CHEMBL1146380, “Synthesis, antimicrobial activity, and QSAR studies of furan-3-carboxamides” (2007)
In brackets after ≈: the same amount, converted by molar mass. Activity calls are given as the source filed them. The calls are words filed in the database; no cut-off is given here.

What was measured:
Candida albicans = test: Antimicrobial activity against Candida albicans ATCC 44373 by broth microdilution method; format: functional
Summary of the method: (§1)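 Yeasts grown on potato dextrose agar. Inoculum was standardized by McFarland turbidity as for bacteria, into RPMI 1640 broth (M27-A2). DMSO-dissolved compound was tested in twofold dilutions from 320 to 1.25 at 35 °C for 24 h, in duplicate. MIC was the lowest concentration completely inhibiting visible growth. Fungicidal concentration was read by subculturing 20 µL from clear wells on Sabouraud dextrose agar at 35 °C.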

Candida dubliniensis = test: Antimicrobial activity against Candida dubliniensis CBS 7987 by broth microdilution method; format: functional; summary of the method: as §1
Nakaseomyces glabratus = test: Antimicrobial activity against Candida glabrata […] by broth microdilution method; format: functional; summary of the method: as §1
[1] = system: Cryptococcus deneoformans; test: Antimicrobial activity against Cryptococcus neoformans var.neoformans serotype D ATCC 28952 by broth microdilution method; format: functional
Summary of the method: (§2)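 Organism grown on potato dextrose agar, with turbidity-standardized inoculum in RPMI 1640 broth (M27-A2). DMSO-dissolved compound was tested in twofold dilutions from 320 to 1.25 at 35 °C, incubated up to 72 h, in duplicate. MIC was the lowest concentration with no visible growth. Cidal concentration was read by subculturing 20 µL from clear wells on Sabouraud dextrose agar, incubated for the same period.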

Saccharomyces cerevisiae = test: Antimicrobial activity against Saccharomyces cerevisiae ATCC 2601 by broth microdilution method; format: functional; summary of the method: as §2
Staphylococcus aureus = test: Antimicrobial activity against Staphylococcus aureus ATCC 25923 by broth microdilution method; format: functional
Summary of the method: (§3)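 Bacteria grown overnight on Mueller–Hinton agar. Colonies were suspended in saline to McFarland turbidity (about 10^8 cfu/mL), diluted 1:100 in saline, then 1:20 in Mueller–Hinton broth, giving 5 · 10^4 cfu/mL per well. DMSO-dissolved compound was tested in twofold dilutions from 320 to 1.25 at 35 °C for 24 h. MIC was the lowest concentration with no visible turbidity (M7-A4). Bactericidal concentration was read by subculturing clear wells on Mueller–Hinton agar.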

Klebsiella pneumoniae = test: Antimicrobial activity against Klebsiella pneumoniae ATCC 1003 by broth microdilution method; format: functional; summary of the method: as §3
Escherichia coli = test: Antimicrobial activity against Escherichia coli ATCC 25922 by broth microdilution method; format: functional; summary of the method: as §3
[2] = (§4) Antimicrobial activity against Salmonella setubal ATCC 19196 by broth microdilution method; format: functional, Salmonella enterica subsp. enterica serovar Setubal; conditions: Salmonella enterica; summary of the method: as §3
[3] = system: Salmonella enterica subsp. enterica serovar Setubal; test: as §4; format: functional; summary of the method: as §3
Prototheca zopfii = test: Antimicrobial activity against Prototheca zopfii by broth microdilution method; format: functional; summary of the method: as §2
Pseudomonas aeruginosa = test: Antimicrobial activity against Pseudomonas aeruginosa ATCC 27853 by broth microdilution method; format: functional; summary of the method: as §3
Rhizopus arrhizus = test: Antimicrobial activity against Rhizopus oryzae isolate by broth microdilution method; format: functional
Sporothrix schenckii = test: Antimicrobial activity against Sporothrix schenckii ATCC 1146 by broth microdilution method; format: functional
Fusarium solani = test: Antimicrobial activity against Fusarium solani isolate by broth microdilution method; format: functional
Aspergillus fumigatus = test: Antimicrobial activity against Aspergillus fumigatus isolate by broth microdilution method; format: functional
Aspergillus flavus = test: Antimicrobial activity against Aspergillus flavus isolate by broth microdilution method; format: functional
Aspergillus niger = test: Antimicrobial activity against Aspergillus niger isolate by broth microdilution method; format: functional
Aspergillus terreus = test: Antimicrobial activity against Aspergillus terreus isolate by broth microdilution method; format: functional
Scedosporium boydii = test: Antimicrobial activity against Pseudallescheria boydii isolate by broth microdilution method; format: functional

SMILES: CN(C)C(=O)c1ccoc1
- Activity (Candida albicans): inactive
- Activity (Candida dubliniensis): inactive
- Activity (Nakaseomyces glabratus): inactive
- Activity [1]: inactive
- MIC [1]: 320 µg/mL (≈ 2300 µM)
- MIC (Saccharomyces cerevisiae): inactive
- Activity (Staphylococcus aureus): inactive
- MIC (Staphylococcus aureus): 320 µg/mL (≈ 2300 µM)
- Activity (Klebsiella pneumoniae): inactive
- MIC (Klebsiella pneumoniae): 320 µg/mL (≈ 2300 µM)
- Activity (Escherichia coli): inactive
- MIC [2]: 320 µg/mL (≈ 2300 µM)
- Activity [3]: inactive
- Activity (Prototheca zopfii): inactive
- MIC (Prototheca zopfii): 320 µg/mL (≈ 2300 µM)
- Activity (Pseudomonas aeruginosa): inactive
- MIC (Pseudomonas aeruginosa): 320 µg/mL (≈ 2300 µM)
- MFC (Rhizopus arrhizus): 320 µg/mL (≈ 2300 µM)
- MIC (Rhizopus arrhizus): 320 µg/mL (≈ 2300 µM)
- MFC (Sporothrix schenckii): 320 µg/mL (≈ 2300 µM)
- MIC (Sporothrix schenckii): 160 µg/mL (≈ 1150 µM)
- Activity (Fusarium solani): inactive
- Activity (Aspergillus fumigatus): inactive
- Activity (Aspergillus flavus): inactive
- Activity (Aspergillus niger): inactive
- MIC (Aspergillus niger): 320 µg/mL (≈ 2300 µM)
- Activity (Aspergillus terreus): inactive
- MFC (Scedosporium boydii): 320 µg/mL (≈ 2300 µM)
- MIC (Scedosporium boydii): 160 µg/mL (≈ 1150 µM)
